Data taken from ChEMBL document CHEMBL1255221, “Synthesis and evaluation of selected key methyl ether derivatives of vancomycin aglycon” (2010).
In brackets after ≈: the same amount, converted by molar mass.

Columns and labels:
Format in all cases: functional
Enterococcus faecalis [1] = test: Antimicrobial activity against vancomycin B-resistant Enterococcus faecalis ATCC 51299
How it was run: (§1)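 MIC measured in a microtiter plate-based antimicrobial assay, in μg/mL. VanA E. faecalis BM4166 is vancomycin- and teicoplanin-resistant; VanB E. faecalis ATCC 51299 is vancomycin-resistant and teicoplanin-sensitive. Both strains carry a vancomycin-inducible resistance pathway, switching from D-Ala-D-Ala to D-Ala-D-Lac cell-wall precursors on glycopeptide exposure.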

Enterococcus faecalis [2] = test: Antimicrobial activity against vancomycin A-resistant Enterococcus faecalis BM 4166; how it was run: as §1
Staphylococcus aureus = test: Antimicrobial activity against Staphylococcus aureus ATCC 25923

Row | Structure (SMILES) | MIC (Enterococcus faecalis [1]) [µg/mL] | MIC (Enterococcus faecalis [2]) [µg/mL] | MIC (Staphylococcus aureus) [µg/mL]
1 | CN[C@H](CC(C)C)C(=O)N[C@H]1C(=O)N[C@@H](CC(N)=O)C(=O)N[C@H]2C(=O)N[C@H]3C(=O)N[C@H](C(=O)N[C@@H](C(=O)OC)c4cc(OC)cc(OC)c4-c4cc3ccc4OC)[C@H](O)c3ccc(c(Cl)c3)Oc3cc2cc(c3OC)Oc2ccc(cc2Cl)[C@H]1O | 1.25 (≈ 1.03 µM) | 40 (≈ 32.9 µM) | 1.25 (≈ 1.03 µM)
2 | CN[C@H](CC(C)C)C(=O)N[C@H]1C(=O)N[C@@H](CC(N)=O)C(=O)N[C@H]2C(=O)N[C@H]3C(=O)N[C@H](C(=O)N[C@@H](C(=O)O)c4cc(OC)cc(OC)c4-c4cc3ccc4OC)[C@H](O)c3ccc(c(Cl)c3)Oc3cc2cc(c3O)Oc2ccc(cc2Cl)[C@H]1O | 10 (≈ 8.43 µM) | 640 (≈ 540 µM) | 
3 | CN[C@H](CC(C)C)C(=O)N[C@H]1C(=O)N[C@@H](CC(N)=O)C(=O)N[C@H]2C(=O)N[C@H]3C(=O)N[C@H](C(=O)N[C@H](C(=O)O)c4cc(O)cc(O)c4-c4cc3ccc4O)[C@H](O)c3ccc(c(Cl)c3)Oc3cc2cc(c3O[C@@H]2O[C@H](CO)[C@@H](O)[C@H](O)[C@H]2O[C@H]2C[C@](C)(N)[C@H](O)[C@H](C)O2)Oc2ccc(cc2Cl)[C@H]1O [VANCOMYCIN] | 120 (≈ 82.8 µM) | 2000 (≈ 1380 µM) | 
4 | CN[C@H](CC(C)C)C(=O)N[C@H]1C(=O)N[C@@H](CC(N)=O)C(=O)N[C@H]2C(=O)N[C@H]3C(=O)N[C@H](C(=O)N[C@@H](C(=O)O)c4cc(OC)cc(OC)c4-c4cc3ccc4O)[C@H](O)c3ccc(c(Cl)c3)Oc3cc2cc(c3O)Oc2ccc(cc2Cl)[C@H]1O | 120 (≈ 102 µM) | 640 (≈ 546 µM) | 10 (≈ 8.53 µM)
5 | CN[C@H](CC(C)C)C(=O)N[C@H]1C(=O)N[C@@H](CC(N)=O)C(=O)N[C@H]2C(=O)N[C@H]3C(=O)N[C@H](C(=O)N[C@@H](C(=O)O)c4cc(O)cc(O)c4-c4cc3ccc4O)[C@H](O)c3ccc(c(Cl)c3)Oc3cc2cc(c3OC)Oc2ccc(cc2Cl)[C@H]1O | 40 (≈ 34.5 µM) | 240 (≈ 207 µM) | 1.25 (≈ 1.08 µM)
6 | CN[C@@H](CC(C)C)C(=O)N[C@H]1C(=O)N[C@@H](CC(N)=O)C(=O)N[C@H]2C(=O)N[C@H]3C(=O)N[C@H](C(=O)N[C@@H](C(=O)O)c4cc(O)cc(O)c4-c4cc3ccc4O)[C@H](O)c3ccc(c(Cl)c3)Oc3cc2cc(c3O[C@@H]2O[C@H](CO)[C@@H](O)[C@H](O)[C@H]2O[C@H]2C[C@](C)(NCc3ccc(-c4ccc(Cl)cc4)cc3)[C@H](O)[C@H](C)O2)Oc2ccc(cc2Cl)[C@H]1O | 0.03 (≈ 0.0182 µM) | 10 (≈ 6.06 µM) | 0.03 (≈ 0.0182 µM)
7 | CN[C@H](CC(C)C)C(=O)N[C@H]1C(=O)N[C@@H](CC(N)=O)C(=O)N[C@H]2C(=O)N[C@H]3C(=O)N[C@H](C(=O)N[C@@H](C(=O)O)c4cc(OC)cc(OC)c4-c4cc3ccc4OC)[C@H](O)c3ccc(c(Cl)c3)Oc3cc2cc(c3OC)Oc2ccc(cc2Cl)[C@H]1O | 2.5 (≈ 2.08 µM) | 80 (≈ 66.7 µM) | 1.25 (≈ 1.04 µM)
8 | CN[C@H](CC(C)C)C(=O)N[C@H]1C(=O)N[C@@H](CC(N)=O)C(=O)N[C@H]2C(=O)N[C@H]3C(=O)N[C@H](C(=O)N[C@@H](C(=O)O)c4cc(OC)cc(O)c4-c4cc3ccc4OC)[C@H](O)c3ccc(c(Cl)c3)Oc3cc2cc(c3O)Oc2ccc(cc2Cl)[C@H]1O | 120 (≈ 102 µM) | 640 (≈ 546 µM) | 10 (≈ 8.53 µM)
9 | CN[C@H](CC(C)C)C(=O)N[C@H]1C(=O)N[C@@H](CC(N)=O)C(=O)N[C@H]2C(=O)N[C@H]3C(=O)N[C@H](C(=O)N[C@H](C(=O)O)c4cc(O)cc(O)c4-c4cc3ccc4O)[C@H](O)c3ccc(c(Cl)c3)Oc3cc2cc(c3O)Oc2ccc(cc2Cl)[C@H]1O [VANCOMYCIN AGLYCON] | > 40 | > 100 | 0.6 (≈ 0.525 µM)
